{"source": "ChEMBL document CHEMBL1154086", "about": "“Novel Biginelli dihydropyrimidines with potential anticancer activity: a parallel synthesis and CoMSIA study” (Eur J Med Chem, 2009)", "type_in_all_cases": "functional", "key": {"[1]": {"test_system": "Radical scavenging activity", "assay": "Antioxidant activity assessed as DPPH radical scavenging activity at 100 ug after 30 mins by ELISA", "procedure,_shortened": "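Ethanolic DPPH (200 µl) mixed with 10 µl compound solution (100 µg) in 96-well plate, 37 °C for 30 min; decrease in absorbance read at 490 nm on ELISA reader. Ascorbic acid (10 µg) standard.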"}, "MCF7": {"test_system": "MCF7", "assay": "Anticancer activity against human MCF7 cells assessed as cell viability at 10 ug after 3 hrs by trypan blue dye exclusion assay", "procedure,_shortened": "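MCF-7 cells grown in peritoneal cavity of albino mice (25–30 g) after i.p. injection of 1 × 10^6 cells/ml; aspirated day 15, washed three times in HBSS, adjusted to 1 × 10^6 cells/ml. 0.1 ml cells plus 0.1 ml compound (10 µg), 37 °C, 5% CO2, 3 h. Trypan blue (0.4%, 1:1) exclusion, haemocytometer count; % cytotoxicity versus untreated control, triplicate.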"}, "[2]": {"test_system": "Radical scavenging activity", "assay": "Antioxidant activity assessed as DPPH radical scavenging activity after 30 mins by ELISA", "procedure,_shortened": "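DPPH discolouration in 96-well plate: 200 µl ethanolic DPPH plus 10 µl compound solution; 37 °C, 30 min; absorbance at 490 nm on ELISA reader. IC50 (concentration inhibiting 50% of free radicals) from serial dilutions below 100 µg. Ascorbic acid (10 µg) standard.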"}}, "note": "Activity calls are given as the source filed them. No cut-off for these calls is given here."}
{"molecule": "COc1ccc(C2NC(=O)NC(C)=C2C(=O)Nc2ccccc2Cl)cc1", "note": "(centres undefined)", "values": [{"measurement": "Activity", "setting": "[1]", "value": "inactive"}, {"measurement": "Activity", "setting": "MCF7", "value": 51, "unit": "%"}]}
{"molecule": "CNC(=O)C1=C(C)NC(=S)NC1c1ccccc1O", "note": "(centres undefined)", "values": [{"measurement": "Activity", "setting": "[1]", "value": "inactive"}, {"measurement": "Activity", "setting": "MCF7", "value": 45, "unit": "%"}]}
{"molecule": "CC1=C(C(=O)Nc2ccccc2Cl)C(c2ccc(Br)cc2)NC(=S)N1", "note": "(centres undefined)", "values": [{"measurement": "Activity", "setting": "[1]", "value": "inactive"}, {"measurement": "Activity", "setting": "MCF7", "value": 18, "unit": "%"}]}
{"molecule": "CC1=C(C(=O)Nc2ccccc2Cl)C(c2ccccc2O)NC(=S)N1", "note": "(centres undefined)", "values": [{"measurement": "Activity", "setting": "[1]", "value": "inactive"}, {"measurement": "Activity", "setting": "MCF7", "value": 49, "unit": "%"}]}
{"molecule": "CC1=C(C(=O)Nc2ccccc2Cl)C(c2ccco2)NC(=O)N1", "note": "(centres undefined)", "values": [{"measurement": "Activity", "setting": "[1]", "value": "inactive"}, {"measurement": "Activity", "setting": "MCF7", "value": 69, "unit": "%"}]}
{"molecule": "CNC(=O)C1=C(C)NC(=S)NC1c1ccc(O)c(OC)c1", "note": "(centres undefined)", "values": [{"measurement": "Activity", "setting": "[1]", "value": "inactive"}, {"measurement": "Activity", "setting": "MCF7", "value": 41, "unit": "%"}]}
{"molecule": "CNC(=O)C1=C(C)NC(=O)NC1c1ccc(OC)cc1", "note": "(centres undefined)", "values": [{"measurement": "Activity", "setting": "[1]", "value": "inactive"}, {"measurement": "Activity", "setting": "MCF7", "value": 41, "unit": "%"}]}
{"molecule": "CC1=C(C(=O)Nc2ccccc2Cl)C(c2ccc(Br)cc2)NC(=O)N1", "note": "(centres undefined)", "values": [{"measurement": "Activity", "setting": "[1]", "value": "inactive"}, {"measurement": "Activity", "setting": "MCF7", "value": 7, "unit": "%"}]}
{"molecule": "CC1=C(C(=O)Nc2ccccc2Cl)C(c2ccncc2)NC(=O)N1", "note": "(centres undefined)", "values": [{"measurement": "Activity", "setting": "[1]", "value": "inactive"}, {"measurement": "Activity", "setting": "MCF7", "value": 59, "unit": "%"}]}
{"molecule": "CC1=C(C(=O)Nc2ccccc2Cl)C(c2ccco2)NC(=S)N1", "note": "(centres undefined)", "values": [{"measurement": "Activity", "setting": "[1]", "value": "inactive"}, {"measurement": "Activity", "setting": "MCF7", "value": 76, "unit": "%"}]}
{"molecule": "CC1=C(C(=O)Nc2ccccc2Cl)C(c2cccc([N+](=O)[O-])c2)NC(=S)N1", "note": "(centres undefined)", "values": [{"measurement": "Activity", "setting": "[1]", "value": "inactive"}, {"measurement": "Activity", "setting": "MCF7", "value": 13, "unit": "%"}]}
{"molecule": "COc1ccc(C2NC(=S)NC(C)=C2C(=O)Nc2ccccc2Cl)cc1", "note": "(centres undefined)", "values": [{"measurement": "Activity", "setting": "[1]", "value": "inactive"}, {"measurement": "Activity", "setting": "MCF7", "value": 47, "unit": "%"}]}
{"molecule": "CNC(=O)C1=C(C)NC(=O)NC1c1ccc(O)c(OC)c1", "note": "(centres undefined)", "values": [{"measurement": "Activity", "setting": "[1]", "value": "inactive"}, {"measurement": "Activity", "setting": "MCF7", "value": 49, "unit": "%"}]}
{"molecule": "COc1cc(C2NC(=O)NC(C)=C2C(=O)Nc2ccccc2Cl)ccc1O", "note": "(centres undefined)", "values": [{"measurement": "Activity", "setting": "[1]", "value": "inactive"}, {"measurement": "Activity", "setting": "MCF7", "value": 52, "unit": "%"}]}
{"molecule": "CNC(=O)C1=C(C)NC(=O)NC1C(=O)/C=C/c1ccccc1", "note": "(centres undefined)", "values": [{"measurement": "Activity", "setting": "[1]", "value": "inactive"}, {"measurement": "Activity", "setting": "MCF7", "value": 47, "unit": "%"}]}
{"molecule": "CC1=C(C(=O)Nc2ccccc2Cl)C(c2ccccc2)NC(=O)N1", "note": "(centres undefined)", "values": [{"measurement": "Activity", "setting": "[1]", "value": "inactive"}, {"measurement": "Activity", "setting": "MCF7", "value": 30, "unit": "%"}]}
{"molecule": "CC1=C(C(=O)Nc2ccccc2Cl)C(c2ccccc2)NC(=S)N1", "note": "(centres undefined)", "values": [{"measurement": "Activity", "setting": "[1]", "value": "inactive"}, {"measurement": "Activity", "setting": "MCF7", "value": 25, "unit": "%"}]}
{"molecule": "CNC(=O)C1=C(C)NC(=O)NC1c1ccco1", "note": "(centres undefined)", "values": [{"measurement": "Activity", "setting": "[1]", "value": "inactive"}, {"measurement": "Activity", "setting": "MCF7", "value": 61, "unit": "%"}]}
{"molecule": "CNC(=O)C1=C(C)NC(=O)NC1c1ccncc1", "note": "(centres undefined)", "values": [{"measurement": "Activity", "setting": "[1]", "value": "inactive"}, {"measurement": "Activity", "setting": "MCF7", "value": 64, "unit": "%"}]}
{"molecule": "CC1=C(C(=O)Nc2ccccc2Cl)C(c2ccccc2O)NC(=O)N1", "note": "(centres undefined)", "values": [{"measurement": "Activity", "setting": "[1]", "value": "inactive"}, {"measurement": "Activity", "setting": "MCF7", "value": 58, "unit": "%"}]}
{"molecule": "CC1=C(C(=O)Nc2ccccc2Cl)C(c2cccc([N+](=O)[O-])c2)NC(=O)N1", "note": "(centres undefined)", "values": [{"measurement": "Activity", "setting": "[1]", "value": "inactive"}, {"measurement": "Activity", "setting": "MCF7", "value": 29, "unit": "%"}]}
{"molecule": "CNC(=O)C1=C(C)NC(=O)NC1c1ccccc1", "note": "(centres undefined)", "values": [{"measurement": "Activity", "setting": "[1]", "value": "inactive"}, {"measurement": "Activity", "setting": "MCF7", "value": 27, "unit": "%"}]}
{"molecule": "CNC(=O)C1=C(C)NC(=S)NC1c1ccco1", "note": "(centres undefined)", "values": [{"measurement": "Activity", "setting": "[1]", "value": "inactive"}, {"measurement": "Activity", "setting": "MCF7", "value": 57, "unit": "%"}]}
{"molecule": "COc1cc(C2NC(=S)NC(C)=C2C(=O)Nc2ccccc2Cl)ccc1O", "note": "(centres undefined)", "values": [{"measurement": "Activity", "setting": "[1]", "value": "inactive"}, {"measurement": "Activity", "setting": "MCF7", "value": 45, "unit": "%"}]}
{"molecule": "CNC(=O)C1=C(C)NC(=S)NC1c1cccc([N+](=O)[O-])c1", "note": "(centres undefined)", "values": [{"measurement": "IC50", "setting": "[2]", "value": 58, "unit": "µg"}, {"measurement": "Activity", "setting": "MCF7", "value": 39, "unit": "%"}]}
{"molecule": "CC1=C(C(=O)Nc2ccccc2Cl)C(c2ccccc2)NC(=N)N1C#N", "note": "(centres undefined)", "values": [{"measurement": "Activity", "setting": "[1]", "value": "inactive"}, {"measurement": "Activity", "setting": "MCF7", "value": 35, "unit": "%"}]}
{"molecule": "CC1=C(C(=O)Nc2ccccc2Cl)C(c2ccncc2)NC(=S)N1", "note": "(centres undefined)", "values": [{"measurement": "Activity", "setting": "[1]", "value": "inactive"}, {"measurement": "Activity", "setting": "MCF7", "value": 72, "unit": "%"}]}
{"molecule": "CC1=C(C(=O)Nc2ccccc2Cl)C(C(=O)/C=C/c2ccccc2)NC(=O)N1", "note": "(centres undefined)", "values": [{"measurement": "Activity", "setting": "[1]", "value": "inactive"}, {"measurement": "Activity", "setting": "MCF7", "value": 79, "unit": "%"}]}
{"molecule": "CNC(=O)C1=C(C)NC(=S)NC1c1ccc(OC)cc1", "note": "(centres undefined)", "values": [{"measurement": "Activity", "setting": "[1]", "value": "inactive"}, {"measurement": "Activity", "setting": "MCF7", "value": 48, "unit": "%"}]}
{"molecule": "CNC(=O)C1=C(C)NC(=O)NC1c1cccc([N+](=O)[O-])c1", "note": "(centres undefined)", "values": [{"measurement": "IC50", "setting": "[2]", "value": 63, "unit": "µg"}, {"measurement": "Activity", "setting": "MCF7", "value": 23, "unit": "%"}]}
{"molecule": "CC1=C(C(=O)Nc2ccccc2Cl)C(C(=O)/C=C/c2ccccc2)NC(=S)N1", "note": "(centres undefined)", "values": [{"measurement": "Activity", "setting": "[1]", "value": "inactive"}, {"measurement": "Activity", "setting": "MCF7", "value": 71, "unit": "%"}]}
{"molecule": "CNC(=O)C1=C(C)NC(=S)NC1c1ccccc1", "note": "(centres undefined)", "values": [{"measurement": "Activity", "setting": "[1]", "value": "inactive"}, {"measurement": "Activity", "setting": "MCF7", "value": 35, "unit": "%"}]}
